This is an account of results in ChEMBL document CHEMBL1139095, “Butyl 2-(4-[1.1'-biphenyl]-4-yl-1H-imidazol-2-yl)ethylcarbamate, a potent sodium channel blocker for the treatment of neuropathic pain” (Bioorg Med Chem Lett, 2007).

The structures appear in SMILES notation. The source made the active and inactive calls.

For one assay, the system named is Rattus norvegicus. The assay can be described thus: Antihyperalgesic effect in carrageenan-induced rat hyperalgesia model at 30 mg/kg, ip. Format: functional, organism-based. More on the design: dose 30 mg/kg. An outline of the steps:
(§1)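 Compound or vehicle was given ip 30 min before paw withdrawal threshold was measured to mechanical stimulus (Randall–Selitto). Carrageenan model: inflamed versus contralateral paw. CCI model: injured versus non-injured paw. Groups of n = 4–6 were compared with vehicle by two-sided Student/Dunnett test; mean ± SEM.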
Take `CCCCOC(=O)NCCc1nc(-c2ccc(-c3ccccc3)cc2)c[nH]1`: the result was Active.

The test system of the next assay is Rattus norvegicus. The assay can be described thus: Antihyperalgesic effect in carrageenan-induced rat hyperalgesia model at 10 mg/kg, ip. Format: functional, organism-based. Also noted: dose 10 mg/kg. A digest of the protocol:
as §1
For `CCCCOC(=O)NCCc1nc(-c2ccc(-c3ccccc3)cc2)c[nH]1`, the outcome was Active.

Target in another assay: not listed separately
The assay can be described thus: Displacement of [3H]BTX from sodium channel in rat cerebral cortex synaptosomal membrane. The format is tissue-based.
For orientation: IC50 means the midpoint of a concentration-inhibition curve. High values mean a need for much substance, low ones inhibition by little substance. The compound `CC(C)COC(=O)NCCc1nc(-c2ccc(-c3ccccc3)cc2)c[nH]1` registered an IC50 of 26 nM.
Same read-out and setting: next, `CCCCCCOC(=O)NCCc1nc(-c2ccc(-c3ccccc3)cc2)c[nH]1`: 15 nM; `CCCOC(=O)NCCc1nc(-c2ccc(-c3ccccc3)cc2)c[nH]1`: 86 nM; `O=C(NCCc1nc(-c2ccc(-c3ccccc3)cc2)c[nH]1)OC1CCCC1`: 52 nM.
`CCCCOC(=O)NCCc1nc(-c2ccc(CCC)cc2)c[nH]1` registered an IC50 of 62 nM.
With `CCOC(=O)NCCc1nc(-c2ccc(-c3ccccc3)cc2)c[nH]1`, the IC50 came out at 71 nM.
`CCCCOC(=O)NCCc1nc(-c2ccc(C(F)(F)F)cc2)c[nH]1` returned a half-inhibitory concentration (IC50) of 453 nM.
Still for that read-out and setting: next, `CCCCOC(=O)NCCc1nc(-c2ccc(-c3ccccc3)cc2)c[nH]1`: 32 nM; `COC(=O)NCCc1nc(-c2ccc(-c3ccccc3)cc2)c[nH]1`: 282 nM; `CC(C)(C)OC(=O)NCc1nc(-c2ccc(-c3ccccc3)cc2)c[nH]1`: 144 nM.
In the case of `CC(C)(C)OC(=O)NCCc1nc(-c2ccc(-c3ccccc3)cc2)c[nH]1`, the IC50 was found to be 64 nM.
On the same count and under the same terms, then `CC(C)(C)COC(=O)NCCc1nc(-c2ccc(-c3ccccc3)cc2)c[nH]1`, with 372 nM; and `CCCCOC(=O)NCCc1nc(-c2ccc(CC)cc2)c[nH]1`, with 96 nM; and `CCCCOC(=O)NCCc1nc(-c2ccc(C3CCCCC3)cc2)c[nH]1`, with 7 nM.
The same measure, in the same setting: then `CCCCOC(=O)NCCc1nc(-c2ccc(CC(C)C)cc2)c[nH]1`, with 41 nM; and `CCCCOC(=O)NCCc1nc(-c2ccc(N3CCCC3)cc2)c[nH]1`, with 14 nM; and `CC(C)(C)OC(=O)NCCCc1nc(-c2ccc(-c3ccccc3)cc2)c[nH]1`, with 184 nM.
`CCCCOC(=O)NCCc1nc(-c2ccc(F)cc2)c[nH]1` displayed an IC50 of 1000 nM.
For `O=C(NCCc1nc(-c2ccc(-c3ccccc3)cc2)c[nH]1)OC1CCCCC1`, the IC50 turned out to be 26 nM.
Still for that read-out and setting: then `CCCCOC(=O)NCCc1nc(-c2ccc(Br)cc2)c[nH]1`, with 210 nM.
In turn, `O=C(NCCc1nc(-c2ccc(-c3ccccc3)cc2)c[nH]1)OCC1CCCCC1` showed a half-inhibitory concentration (IC50) of 21 nM.

In a further assay the test system is Rattus norvegicus. The assay can be described thus: Protective activity against chronic constriction injury-induced rat neuropathic pain model at 30 mg/kg, ip. The format is functional, organism-based. Also noted: dose 30 mg/kg. An outline of the steps: as §1
As for `CCCCOC(=O)NCCc1nc(-c2ccc(-c3ccccc3)cc2)c[nH]1`, the outcome was Active.

The next assay has as its system SH-SY5Y. As to the kind of experiment: Cytoprotection against vetratridine-induced cytotoxicity in human SH-SY5Y cells. Format: functional, cell-based. An outline of the steps:
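SH-SY5Y neuroblastoma cells were seeded 24 h ahead and pre-incubated 20 min with compound. They were then exposed 3 h to veratridine plus 1 mM ouabain, and the medium was swapped for 10% alamar blue for 18–24 h. Absorbance was read at 570/620. Percent cell injury was calculated from blank-corrected OD. IC50 (concentration halving injury) was extrapolated from dose–response graphs; triplicate means, two experiments.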
`CC(C)COC(=O)NCCc1nc(-c2ccc(-c3ccccc3)cc2)c[nH]1` yielded an IC50 of 610 nM.
For `CCCCCCOC(=O)NCCc1nc(-c2ccc(-c3ccccc3)cc2)c[nH]1`, the midpoint of inhibition, the IC50, lay at 670 nM.
With `O=C(NCCc1nc(-c2ccc(-c3ccccc3)cc2)c[nH]1)OC1CCCC1`, the IC50 stood at 870 nM.
On the same count and under the same terms, next, `CCCCOC(=O)NCCc1nc(-c2ccc(CCC)cc2)c[nH]1`: 3990 nM; `CCCCOC(=O)NCCc1nc(-c2ccc(-c3ccccc3)cc2)c[nH]1`: 230 nM.
`CCCCOC(=O)NCCc1nc(-c2ccc(CC)cc2)c[nH]1` yielded an IC50 of 3220 nM.
Take `CCCCOC(=O)NCCc1nc(-c2ccc(CC(C)C)cc2)c[nH]1`: the IC50 was 750 nM.
In the case of `CCCCOC(=O)NCCc1nc(-c2ccc(N3CCCC3)cc2)c[nH]1`, the IC50 was 1120 nM.
On the same count and under the same terms, next, `O=C(NCCc1nc(-c2ccc(-c3ccccc3)cc2)c[nH]1)OC1CCCCC1`: 650 nM; `CCCCOC(=O)NCCc1nc(-c2ccc(Br)cc2)c[nH]1`: 900 nM.
The same measure, in the same setting: then `O=C(NCCc1nc(-c2ccc(-c3ccccc3)cc2)c[nH]1)OCC1CCCCC1`, with 700 nM.
